Reference: ChEMBL document CHEMBL4043279 (Bioorg Med Chem Lett, 2017)
Calls of active or inactive are those of the source. The rule behind the calls is not given here.

What was measured:
PBMC = experiment: Antiproliferative activity against human PBMC treated for 24 hrs measured after 72 hrs by MTT assay; type: cell-based
HL-60 [1] = experiment: Cell cycle arrest in human HL60 cells assessed as accumulation at S-phase at 0.25 uM after 48 hrs by propidium iodide staining based flow cytometry (reference value: 25.19%); type: functional
HL-60 [2] = experiment: Induction of mitochondrial membrane potential loss in human HL60 cells assessed as cells with collapsed mitochondrial membrane potential after 48 hrs by JC-1 staining based flow cytometry; type: functional, cell-based
HL-60 [3] = experiment: Induction of apoptosis in human HL60 cells assessed as live cells at 1 uM after 48 hrs by Annexin V-FITC/propidium iodide staining based flow cytometry (reference value: 95.75%); type: functional
In short: (§1)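 HL-60 cells were treated for 48 h with vehicle alone or with 0.25, 0.5 or 1.0 μM. Cells were then stained with FITC-Annexin V and PI and analysed by two-parameter flow cytometry. Quadrants were scored as viable (LL), early apoptotic (LR), late apoptotic/necrotic (UR) and necrotic (UL). Total apoptosis was taken as early plus late.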

HL-60 [4] = experiment: Induction of apoptosis in human HL60 cells assessed as nuclear fragmentation at 0.25 to 1 uM after 48 hrs by […]; type: functional, cell-based
HL-60 [5] = experiment: Induction of mitochondrial membrane potential loss in human HL60 cells assessed as cells with collapsed mitochondrial membrane potential at 0.5 uM after 48 hrs by JC-1 staining based flow cytometry (reference value: 7.81%); type: functional
HL-60 [6] = experiment: Induction of apoptosis in human HL60 cells assessed as live cells at 0.25 uM after 48 hrs by Annexin V-FITC/propidium iodide staining based flow cytometry (reference value: 95.75%); type: functional; in short: as §1
HL-60 [7] = experiment: Induction of apoptosis in human HL60 cells assessed as necrotic cells at 0.25 uM after 48 hrs by Annexin V-FITC/propidium iodide staining based flow cytometry (reference value: 0.03%); type: functional; in short: as §1
HL-60 [8] = experiment: Induction of apoptosis in human HL60 cells after 48 hrs by Annexin V-FITC/propidium iodide staining based flow cytometry; type: functional, cell-based; in short: as §1
HL-60 [9] = experiment: Cell cycle arrest in human HL60 cells assessed as accumulation at G1-phase at 1 uM after 48 hrs by propidium iodide staining based flow cytometry (reference value: 63.21%); type: functional
HepG2 = experiment: Antiproliferative activity against human HepG2 cells treated for 24 hrs measured after 72 hrs by MTT assay; type: functional, cell-based
HL-60 [10] = experiment: Induction of mitochondrial membrane potential loss in human HL60 cells assessed as cells with collapsed mitochondrial membrane potential at 1 uM after 48 hrs by JC-1 staining based flow cytometry (reference value: 7.81%); type: functional
HL-60 [11] = experiment: Cell cycle arrest in human HL60 cells assessed as accumulation at G1-phase at 0.5 uM after 48 hrs by propidium iodide staining based flow cytometry (reference value: 63.21%); type: functional
HL-60 [12] = experiment: Cell cycle arrest in human HL60 cells assessed as accumulation at G2-phase at 1 uM after 48 hrs by propidium iodide staining based flow cytometry (reference value: 11.61%); type: functional
HL-60 [13] = experiment: Induction of apoptosis in human HL60 cells assessed as early apoptotic cells at 0.5 uM after 48 hrs by Annexin V-FITC/propidium iodide staining based flow cytometry (reference value: 2.66%); type: functional; in short: as §1
HL-60 [14] = experiment: Induction of apoptosis in human HL60 cells assessed as late apoptotic cells at 1 uM after 48 hrs by Annexin V-FITC/propidium iodide staining based flow cytometry (reference value: 1.56%); type: functional; in short: as §1
HL-60 [15] = experiment: Induction of mitochondrial membrane potential loss in human HL60 cells assessed as cells with intact mitochondrial membrane at 0.25 uM after 48 hrs by JC-1 staining based flow cytometry (reference value: 92.17%); type: functional
HL-60 [16] = experiment: Cell cycle arrest in human HL60 cells assessed as accumulation at G1-phase at 0.25 uM after 48 hrs by propidium iodide staining based flow cytometry (reference value: 63.21%); type: functional
HL-60 [17] = experiment: Induction of apoptosis in human HL60 cells assessed as early apoptotic cells at 0.25 uM after 48 hrs by Annexin V-FITC/propidium iodide staining based flow cytometry (reference value: 2.66%); type: functional; in short: as §1
HL-60 [18] = experiment: Induction of apoptosis in human HL60 cells assessed as necrotic cells at 1 uM after 48 hrs by Annexin V-FITC/propidium iodide staining based flow cytometry (reference value: 0.03%); type: functional; in short: as §1
HL-60 [19] = experiment: Induction of mitochondrial membrane potential loss in human HL60 cells assessed as cells with intact mitochondrial membrane at 0.5 uM after 48 hrs by JC-1 staining based flow cytometry (reference value: 92.17%); type: functional
HL-60 [20] = experiment: Induction of mitochondrial membrane potential loss in human HL60 cells assessed as cells with collapsed mitochondrial membrane potential at 0.25 uM after 48 hrs by JC-1 staining based flow cytometry (reference value: 7.81%); type: functional
PC-3 = experiment: Antiproliferative activity against human PC3 cells treated for 24 hrs measured after 72 hrs by MTT assay; type: functional, cell-based
HL-60 [21] = experiment: Cell cycle arrest in human HL60 cells assessed as accumulation at S-phase at 1 uM after 48 hrs by propidium iodide staining based flow cytometry (reference value: 25.19%); type: functional
HL-60 [22] = experiment: Induction of apoptosis in human HL60 cells assessed as early apoptotic cells at 1 uM after 48 hrs by Annexin V-FITC/propidium iodide staining based flow cytometry (reference value: 2.66%); type: functional; in short: as §1
THP-1 = experiment: Antiproliferative activity against human THP1 cells treated for 24 hrs measured after 72 hrs by MTT assay; type: functional, cell-based
HL-60 [23] = experiment: Cell cycle arrest in human HL60 cells assessed as accumulation at G2-phase at 0.25 uM after 48 hrs by propidium iodide staining based flow cytometry (reference value: 11.61%); type: functional
HL-60 [24] = experiment: Induction of apoptosis in human HL60 cells assessed as chromatin condensation at 0.25 to 1 uM after 48 hrs […]; type: functional, cell-based
HL-60 [25] = experiment: Induction of mitochondrial membrane potential loss in human HL60 cells assessed as cells with intact mitochondrial membrane at 1 uM after 48 hrs by JC-1 staining based flow cytometry (reference value: 92.17%); type: functional
HL-60 [26] = experiment: Induction of apoptosis in human HL60 cells assessed as late apoptotic cells at 0.25 uM after 48 hrs by Annexin V-FITC/propidium iodide staining based flow cytometry (reference value: 1.56%); type: functional; in short: as §1
HL-60 [27] = experiment: Induction of apoptosis in human HL60 cells assessed as necrotic cells at 0.5 uM after 48 hrs by Annexin V-FITC/propidium iodide staining based flow cytometry (reference value: 0.03%); type: functional; in short: as §1
HL-60 [28] = experiment: Cell cycle arrest in human HL60 cells assessed as accumulation at S-phase at 0.5 uM after 48 hrs by propidium iodide staining based flow cytometry (reference value: 25.19%); type: functional
HL-60 [29] = experiment: Induction of apoptosis in human HL60 cells assessed as late apoptotic cells at 0.5 uM after 48 hrs by Annexin V-FITC/propidium iodide staining based flow cytometry (reference value: 1.56%); type: functional; in short: as §1
HL-60 [30] = experiment: Antiproliferative activity against human HL60 cells treated for 24 hrs measured after 72 hrs by MTT assay; type: functional, cell-based
HL-60 [31] = experiment: Cell cycle arrest in human HL60 cells assessed as accumulation at G2-phase at 0.5 uM after 48 hrs by propidium iodide staining based flow cytometry (reference value: 11.61%); type: functional
HL-60 [32] = experiment: Induction of apoptosis in human HL60 cells assessed as live cells at 0.5 uM after 48 hrs by Annexin V-FITC/propidium iodide staining based flow cytometry (reference value: 95.75%); type: functional; in short: as §1

COC(=O)[C@H](Cc1ccc(N(CCCl)CCCl)cc1)NC(=O)CCC(=O)OCCCOCCCn1c2c(c3ccccc31)CCN1C(=O)c3ccccc3N(C)C21 (stereo partly specified)
IC50 (PBMC): > 200 µM | Activity (HL-60 [1]): 24.42% | Activity (HL-60 [2]): Dose-dependent effect | Activity (HL-60 [3]): 34.97% | Activity (HL-60 [4]): Active | Activity (HL-60 [5]): 28.51% | Activity (HL-60 [6]): 83.31% | Activity (HL-60 [7]): 0.58% | Activity (HL-60 [8]): Dose-dependent effect | Activity (HL-60 [9]): 45.83% | IC50 (HepG2): 17 µM | Activity (HL-60 [10]): 62.78% | Activity (HL-60 [11]): 58.52% | Activity (HL-60 [12]): 25.99% | Activity (HL-60 [13]): 40.31% | Activity (HL-60 [14]): 6.7% | Activity (HL-60 [15]): 85.67% | Activity (HL-60 [16]): 62.39% | Activity (HL-60 [17]): 10.41% | Activity (HL-60 [18]): 0.79% | Activity (HL-60 [19]): 71.49% | Activity (HL-60 [20]): 14.13% | IC50 (PC-3): > 100 µM | Activity (HL-60 [21]): 28.18% | Activity (HL-60 [22]): 57.54% | IC50 (THP-1): 4.05 µM | Activity (HL-60 [23]): 13.19% | Activity (HL-60 [24]): Active | Activity (HL-60 [25]): 37.22% | Activity (HL-60 [26]): 5.69% | Activity (HL-60 [27]): 0.72% | Activity (HL-60 [28]): 26.28% | Activity (HL-60 [29]): 5.27% | IC50 (HL-60 [30]): 0.5 µM | Activity (HL-60 [31]): 15.19% | Activity (HL-60 [32]): 53.71%
